CHO-K1 Ca ag: nonselective activator or artifact in parental CHO-K1 cells; 360,000 compounds, 0.48% hits; Fluo-8 calcium fluorescence; scaled to maximal ATP response, vehicle zero; activation, % at 3 µM; in the data active = activation above about 15%;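 also: untransfected CHO-K1 host cells lacking M1 receptor as counterscreen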
M1 PAM parental: counter-screen for M1 PAMs: effect in parental CHO-K1 cells. activation, % at 3 µM. ATP EC20, Fluo-8 calcium fluorescence; 0% at ATP EC20, 100% at ATP max. 360,000 compounds, 0.02% hits;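 active = activation above the run cutoff, the mean activation of all test compounds plus 3 SD, cut at about 40% in these data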;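 also: peak over basal fluorescence ratio in a 140 s read after ATP addition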
CHO-K1 Ca antag: M1 antagonist counterscreen hit in parental CHO-K1 cells. ATP-induced calcium, Fluo-8 fluorescence. inhibition, % at 3 µM. 360,000 compounds, 0.6% hits. AID 602250;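 active = inhibition above a per-plate cutoff, the plate's mean sample inhibition plus 3 SD, cut at about 24% in these data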;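 also: 0% = DMSO plus EC80 ATP and 100% = DMSO alone without ATP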
zfTRPN1 agonist: agonists of zebrafish TRPN1 channel; HEK293 zebrafish TRPN1-YFP, Fluo-8 calcium fluorescence; 100% = response to 87 µM carbachol; activation, % at 3 µM; 220,000 compounds, 0.18% hits;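 active = activation above its plate's cutoff, the mean activation of test wells on that plate plus 3 SD, cut at about 19% in these data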;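 also: 0% = DMSO alone and 100% = 87 µM carbachol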
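Control set: carbachol 87 µM as high control, DMSO as low control; system: HEK293 stable line with zebrafish TRPN1-YFP; read-out: % activation versus carbachol response; detection: intracellular calcium fluorescence with Fluo-8; doses: single test compound dose, 3 µM nominal, 0.3% DMSO; schedule: dye 1 h 37 °C plus 30 min RT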
TRPML3 ag: activates the human TRPML3 channel | HEK293 TRPML3-YFP, Fluo-8 calcium fluorescence; 100% = the carbachol control signal | activation, % at 3 µM | 220,000 compounds, 0.29% hits | AID 1448;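 active = activation above its plate's cutoff, the mean activation of the plate's test wells plus 3 SD, cut at about 12% in these data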;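 also: 0% = DMSO only wells and 100% = carbachol wells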
Target sequence (Q8TDD5 whole entry, looked up): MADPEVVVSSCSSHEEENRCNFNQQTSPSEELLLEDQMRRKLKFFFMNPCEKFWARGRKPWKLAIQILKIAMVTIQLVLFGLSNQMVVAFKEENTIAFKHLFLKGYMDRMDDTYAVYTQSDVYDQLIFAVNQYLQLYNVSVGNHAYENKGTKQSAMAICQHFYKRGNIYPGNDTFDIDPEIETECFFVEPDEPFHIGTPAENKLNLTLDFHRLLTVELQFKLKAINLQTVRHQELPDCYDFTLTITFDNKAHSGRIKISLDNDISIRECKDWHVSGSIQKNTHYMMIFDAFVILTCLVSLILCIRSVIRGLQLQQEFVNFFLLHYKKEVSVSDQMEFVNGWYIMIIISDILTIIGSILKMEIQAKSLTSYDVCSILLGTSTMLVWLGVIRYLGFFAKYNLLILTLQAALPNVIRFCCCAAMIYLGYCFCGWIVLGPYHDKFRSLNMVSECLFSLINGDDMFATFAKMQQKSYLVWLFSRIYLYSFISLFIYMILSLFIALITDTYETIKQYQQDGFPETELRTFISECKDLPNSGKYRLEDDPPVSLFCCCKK
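Test system – HEK293 line with stable expression of human TRPML3-YFP channel · Control set – carbachol 87 µM final as high control (100%), DMSO as low control (0%) · Signal – Fluo-8 calcium dye fluorescence, ex 470-495, em 515-575 nm · Incubation – 1-h 37 °C dye load, 5-s basal, 120-s post-compound reads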
Numbers without * were called inactive; x = no result shown. Hits are enriched below; roughly 1.2% of the tested compounds scored in any of these assays.

SMILES	CHO-K1 Ca ag	M1 PAM parental	CHO-K1 Ca antag	zfTRPN1 agonist	TRPML3 ag
c1ccc(COc2ccc(-c3cc4nc(NCCCn5ccnc5)ccn4n3)cc2)cc1	7	17	-5	x	x
Cc1cc(C)cc(C(=O)OCC(=O)Nc2cccc(S(=O)(=O)NC3=NCCCCC3)c2)c1	2	-12	24*	1	1
NC(=NC(=O)c1ccc(Cl)cc1)N1N=CCC1c1ccccc1 (centres undefined)	-1	-9	25*	0	1
COc1ccc(/C=N/NC(=O)c2nc(-c3ccccc3)n(-c3ccccc3)n2)cc1OC	1	-9	25*	1	0
COc1ccc(C2CCCN2C(=O)Nc2cccc(C(C)=O)c2)cc1OC (centres undefined)	0	-6	26*	-1	1
O=C(c1ccc(Cl)c(S(=O)(=O)N2CCc3ccccc32)c1)N1CCN(c2ccccc2O)CC1	4	-2	-4	x	x
COc1ccc2c(c1)C(C)=CC(C)(C)N2S(=O)(=O)c1ccc(C)cc1	0	12	-5	-2	5
O=C(O)C1C=CCC(C(=O)O)C1 (centres undefined)	0	8	-8	x	x
O=C(Nc1ccc(Cl)c(Cl)c1)O/N=C/c1ccncc1	12	1	28*	5	2
CC1(Oc2ccccc2)CCN(Cc2csc3ccccc23)C1 (centres undefined)	0	4	-3	x	x
COc1ccc(C(O)c2ncc(-c3cccc(OCc4ccccc4)c3)[nH]2)cc1F (centres undefined)	1	3	-5	x	x
CN(C)c1ccc(-c2nnc(-c3ccccc3F)o2)cc1	19*	3	10	x	x
CCCS(=O)(=O)N1CCCC(C(=O)NCCN(CC)c2ccccc2)C1 (centres undefined)	-1	2	4	1	0
Cc1ccccc1-c1cc(=O)c2c(O)cccc2o1	-1	3	-9	x	x
COc1ccc(NC(=O)CN2CCC(C(=O)c3ccc(C)cc3)CC2)c(OC)c1	3	32	-33	x	x
COc1cc(C2N(C)C(=O)c3ccccc3N2C)ccc1O (centres undefined)	17*	6	0	x	x
CCCCC(=O)N(C)c1c(C)nc2ccc(C(=O)N3CCN(S(=O)(=O)CC)CC3)cn12	0	9	-1	x	x
CSc1ccc(C(=O)N2CCc3ccc(NC(=O)c4ccccn4)cc3C2)cc1	6	-21	7	x	x
O=C(NCc1ccccc1)C1c2ccccc2OCC(=O)N1Cc1ccco1 (centres undefined)	1	14	-18	x	x
NS(=O)(=O)c1ccc(-n2cccc2C=O)cc1	18*	1	3	0	0
COc1cccc(CNc2ccc3c(c2)CCC3)c1	0	-6	-13	-1	0
N#CC(c1nc2ccccc2nc1N1CCCC1)S(=O)(=O)c1ccccc1 (centres undefined)	1	-4	-6	3	1
CCCCN(C(=O)c1cc(S(=O)(=O)N2CCCCCC2)ccc1OC)c1c(N)n(CCC)c(=O)[nH]c1=O	0	-37	25*	x	x
C1C2CC3C1C3C2=NN=C1C2CC3C(C2)C13	0	17	-12	x	x
C(=C\c1ccccc1)/CN1CCN(C(c2cc3ccccc3o2)c2nnnn2C2CCCCC2)CC1 (centres undefined)	0	-2	-1	x	x
SMILES	CHO-K1 Ca ag	M1 PAM parental	CHO-K1 Ca antag	zfTRPN1 agonist	TRPML3 ag
O=C(NNC(=O)c1ccccc1O)c1ccc(Cl)c(S(=O)(=O)N2CCc3ccccc32)c1	10	-11	40*	x	x
CC(C)(C)OC(=O)CNC(=O)c1nc[nH]c1C(=O)NCc1ccc(CNC(=O)OC(C)(C)C)cc1	12	-19	17	x	x
C=CCC1c2cccc(C(=O)OC)c2C(=O)N1c1ccccc1 (centres undefined)	0	-8	24*	-2	0
Cc1noc(C)c1S(=O)(=O)N1CCCCC1c1cc(C(=O)Nc2cccc3c2CCCC3)no1 (centres undefined)	0	-10	3	x	x
COc1ccc(OCCNC(=O)c2ccc3nc(C)c(N(C)C(=O)CCc4ccccc4)n3c2)cc1	4	8	11	x	x
O=C(O)c1ccccc1-c1ccc(/C=C/c2cc(C(F)(F)F)[nH]c(=O)n2)o1	26*	-13	22	81*	28*
COc1cc(/C=N/NC(=O)c2ccc(CN3C(=O)c4cccc5cccc3c45)cc2)cc(OC)c1O	15*	3	6	1	-1
CCCC(=O)NC(=S)Nc1ccc(N2CCN(C(=O)c3cccs3)CC2)cc1	15*	-12	14	2	1
COc1ccc(OC2(C)CCN(Cc3ccccc3OC(F)F)C2)cc1 (centres undefined)	0	5	0	x	x
CCS(=O)(=O)Nc1ccc(C2=NN(C(=O)c3ccco3)C(c3cccc(F)c3)C2)cc1 (centres undefined)	1	15	0	2	-2
CSCCC(NC(=O)c1ccco1)C(=O)OC(C)C(=O)NC(=O)NC1CCCCC1 (centres undefined)	1	-2	-17	121*	62*
CN(C)c1ccc(-c2nn3c(C4CCCCC4)nnc3s2)cc1	0	-7	30*	-1	0
O=C(CNC1CCCCC1)Nc1cccc([N+](=O)[O-])c1	-1	-25	5	x	x
COC(=O)c1sccc1NC(=S)N1CCN(c2cccc(C)c2C)CC1	0	-15	24*	3	1
Cc1ccc(-c2ccc(CN3C(C)C(=O)N(Cc4cn(Cc5ccco5)nn4)CCS3(=O)=O)cc2)c(C)c1 (centres undefined)	1	10	-9	x	x
Cc1ccc(C(=O)Nc2ccccc2C(=O)N2CC(C)OC(C)C2)cc1 (centres undefined)	0	-6	12	x	x
COc1cc(C2C(C#N)=C(N)N(Nc3ccccc3)C3=C2C(=O)CC(C)(C)C3)ccc1OCc1cccc(F)c1 (centres undefined)	0	-9	33*	2	8
O=CNCCc1nc2ccccc2n1CCc1ccccc1	0	10	-7	x	x
CCCOc1ccc(C(=O)NNC(=S)NC(C)=O)cc1	-1	16	-5	-3	-2
Cc1csc2c(N3CCN(C(=O)Nc4ccccc4)CC3)ncnc12	10	-22	10	8	4
Cc1cn([C@H]2C[C@H](O)[C@@H](CCC(=O)NCc3cccs3)O2)c(=O)[nH]c1=O	0	-8	24*	x	x
CSc1nc(N)n2nccc2n1	0	-6	6	x	x
COC(=O)C(Cc1ccc(OC(=O)c2ccc(C(F)(F)F)cc2)cc1)N1Cc2ccccc2C1=O (centres undefined)	10	1	25*	4	2
N#Cc1ccsc1NC(=O)CN(Cc1ccccc1)Cc1ccccc1	1	44*	-19	-2	0
CC(=O)Nc1ccc(Br)c2ccccc12	0	10	-2	-2	0
CSc1nc(Cc2ccccc2)nc2ccccc12	-1	-5	24*	0	0
COc1cccc(C(=O)NC2CCCc3c2cnn3-c2ccc(C)c(C)c2)c1OC (centres undefined)	8	-12	38*	x	x
CC1CCCC(NC(=O)CSc2nnc(-c3cccnc3)o2)C1C (centres undefined)	0	-2	-1	x	x
CCOC(=O)N1CCC(NC(=O)C2CCCN(S(=O)(=O)c3cccnc3)C2)CC1 (centres undefined)	0	-7	42*	0	0

Screens from PubChem.
